# Shown are actives, neighbours in structure and some others; about 4.2% of the full set was active somewhere.
# OX1R antag-1 – blocks the human orexin 1 receptor. 1.8% of 330,000 active. OX1R-expressing cells, FRET antagonist read-out. inhibition, % at 6.6 µM. O43613. AID 485270; in the data active means inhibition mostly above about 38%, no sharp cut-off; inactive means mostly below about 40%;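 further: 0% = agonist challenge alone and 100% = reference antagonist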
# Target sequence (O43613 whole entry, looked up): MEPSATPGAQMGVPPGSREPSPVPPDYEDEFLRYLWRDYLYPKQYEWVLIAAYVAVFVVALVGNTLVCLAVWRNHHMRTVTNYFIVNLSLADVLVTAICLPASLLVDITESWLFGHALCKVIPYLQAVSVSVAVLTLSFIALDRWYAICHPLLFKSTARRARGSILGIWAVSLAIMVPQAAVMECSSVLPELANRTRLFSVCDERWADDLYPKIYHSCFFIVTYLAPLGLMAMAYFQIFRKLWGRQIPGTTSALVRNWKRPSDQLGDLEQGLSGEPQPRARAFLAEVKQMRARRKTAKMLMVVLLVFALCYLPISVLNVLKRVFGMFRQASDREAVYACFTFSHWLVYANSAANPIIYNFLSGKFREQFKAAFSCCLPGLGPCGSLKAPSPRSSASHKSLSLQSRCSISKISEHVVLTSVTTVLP
# OX1R antag-2 – human HCRTR1 antagonism. O43613. CHO/OX1R cells, Fluo-8 calcium fluorescence, orexin A. inhibition, % at 5 µM. 0.43% of 330,000 active;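 active means inhibition above its plate's threshold, mean inhibition of all tested compounds on the plate plus 3 SD, cut at about 37% in these data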;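 further: 0% = orexin A challenge wells and 100% = SB-334867-A antagonist wells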
# CHO parental Ca – signal in parental CHO cells, OX1R antagonist counter-screen | parental CHO-K1, ATP-induced calcium, Fluo-8 fluorescence | inhibition, % at 5.6 µM | 0.63% of 330,000 active | AID 463079;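 active means inhibition above that plate's mean sample inhibition plus 3 SD, cut at about 26% in these data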;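 further: 0% = ATP-challenged DMSO wells and 100% = DMSO wells without ATP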
#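 Test system: untransfected parental CHO cell line. Compound: one dose, 5.6 µM nominal. Detection: intracellular calcium via Fluo-8 no-wash fluorescent dye. Measure: % inhibition. Benchmarks: ATP-challenged DMSO wells low, unchallenged DMSO wells high.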
# GalR3 antag – human GalR3 antagonism; inhibition, % at 3 µM; AID 651719; 0.44% of 360,000 active; HEK293 GalR3-CNG cAMP membrane potential fluorescence; galR3 body fused to GalR1 C-terminus; O60755;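 active means inhibition above the screen-wide average plus 3 SD, cut at about 13% in these data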;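 further: forskolin and galanin both at EC90 stimulate the cells; cAMP rise reported by CNG channel membrane potential dye signal; 0% = forskolin plus galanin with DMSO and 100% = forskolin alone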
# TAAR1 ag – human TAAR1 agonism | CHO RD-HGA16 TAAR1, Fluo-8 calcium fluorescence; vehicle wells 0%, saturating PEA agonist 100% | AID 624467 | 0.99% of 360,000 active | activation, % at 3 µM | Q96RJ0;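 active means activation above the mean activation of all test compounds in the run plus 3 SD, cut at about 38% in these data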
#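 System: CHO-derived RD-HGA16 cells with stable Gα16 and human TAAR1. Times: 17-24 h plating, Fluo-8 75 min 37 °C, 30 min RT. Measured by: calcium-sensitive Fluo-8 signal, excitation 470-495, emission 515-575 nm. Read-out basis: % activation relative to PEA EC100 response. Control set: DMSO and PEA EC100. Repeats: no replicates (n 1).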
# TAAR1 antag – antagonists of human TAAR1. Q96RJ0. CHO RD-HGA16 TAAR1, Fluo-8 calcium fluorescence, antagonist. inhibition, % at 3 µM. 1.5% of 360,000 active;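 active means inhibition above a per-plate cutoff, the mean inhibition of test compounds on that plate plus 3 SD, cut at about 49% in these data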;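 further: 0% = DMSO plus EC80 beta-PEA response and 100% = DMSO alone without agonist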
#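 System: RD-HGA16 CHO cells with stable hTAAR1 and Gα16 | Probe or stimulus: EC80 β-phenethylamine stimulus | Dosing: 3 µM, single point | Times: Dye loading 75 min at 37 °C, then 30 min room temperature | Measured by: Fluo-8 calcium-sensitive fluorescence | Read-out basis: % inhibition of agonist calcium response | Replicates: n of 1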
# An asterisk follows results filed as active; · = no result shown.
SMILES,OX1R antag-1,OX1R antag-2,CHO parental Ca,GalR3 antag,TAAR1 ag,TAAR1 antag
CC1=C/C(=C\C=C(C#N)C#N)N(C)c2ccccc21,21,44*,33*,-3,20,17
c1ccc(-c2nnc(N3CCN(c4ccccn4)CC3)c3ccccc23)cc1,14,-30,-20,-3,4,50*
CC(Oc1ccc(F)cc1)C(=O)Nc1ccc(S(=O)(=O)NC2=NCCCCC2)cc1 (stereo unspecified),1,7,1,-4,44*,20
COc1ccccc1-c1oc2ccccc2c1-c1ccc2c(c1)OCO2,5,-28,-35,-4,-1,14
O=C(Nc1ccccc1)c1nc[nH]c1C(=O)NCCCCNC(=O)c1[nH]cnc1C(=O)Nc1ccccc1,6,1,-9,-6,21,57*
Cc1ccc(OCCSc2nc3ccccc3n2CC(=O)O)cc1C,43*,-4,-12,-11,0,2
COc1ccc(C(=O)NCC(c2ccco2)N2CCc3ccccc3C2)cc1 (stereo unspecified),24,-20,-10,-6,40*,6
Cc1ccccc1CN(C)Cc1cc(=O)oc2c(C)c(C)ccc12,20,-2,6,-6,-1,51*
C#CCn1cc(/C=N/NC(=O)c2cc3ccccc3o2)c2ccccc21,72*,-1,-6,2,3,15
COc1ccc(/C=C2/SC(=S)N(CCCC(=O)Nc3ccc(O)cc3)C2=O)cc1OC,54*,-11,-1,-2,-2,-26
Cc1csc(=O)n1CC(=O)OCc1nnc(-c2ccc([N+](=O)[O-])cc2)o1,37*,1,-2,-3,7,0
O=C(CC1SCCNC1=O)Nc1ccccc1Cl (stereo unspecified),-3,4,7,-7,0,-11
Cc1cc(NC(=O)CCC(=O)N(c2cccnc2)C(C(=O)NC2CCCC2)c2ccccc2)no1 (stereo unspecified),9,-16,-23,-1,0,6
COC(=O)CC1C(=O)NCCN1C(=O)c1cc(OC)c(OC)cc1OC (stereo unspecified),-6,-15,30*,-5,2,-7
COC1CCN(C(=O)CC2C(=O)NCCN2CC2CCCCC2)CC1 (stereo unspecified),31,-15,-12,1,5,-7
CCc1nc2c(OCc3ccccc3)cccn2c1N(Cc1ccccc1)C(C)=O,·,·,·,-8,-3,-19
COc1cc(/C=N/Nc2snc(SC)c2C#N)ccc1O,81*,45,-11,-6,37,24
Cc1ccc(Cn2c(CCNc3nc(-c4ccc(Cl)c([N+](=O)[O-])c4)cs3)nc3cc(C(=O)NCCCO)ccc32)cc1,6,16,-2,3,8,55*
O=[N+]([O-])c1ccc(OCCN2CCNCC2)cc1,14,-1,3,-3,9,-24
O=C(Nc1ccccc1Cl)c1cc[n+](Cc2ccc([N+](=O)[O-])cc2)cc1,40*,-14,0,-1,7,3
Cc1cc(C)cc(NC(=O)c2ccc(CNc3c(N4CCCC4)c(=O)c3=O)cc2)c1,2,-19,1,-6,1,10
COc1cc(-c2nnc(COC(=O)c3cccn3C)o2)cc(OC)c1OC,20,-11,-17,-4,1,-9
CC(O)(c1cccnc1)c1nc(-c2cccc(F)c2)cs1 (stereo unspecified),·,·,·,-3,-1,-25
CCn1nc(C)c(CNC(=O)CCc2nnc(-c3ccc(C(C)=O)s3)o2)c1C,63*,-17,-10,0,6,5
O=c1cc(N2CCCCC2)c(-c2ccccc2)nn1Cc1ccc(F)cc1,30,-7,-34,-10,8,20
Cc1cc(C)n(-c2nc(Nc3ccccc3)nc(-n3nc(C)cc3C)n2)n1,6,-10,-16,-2,6,8
Cc1ccc(NCc2nnc(SCC(=O)c3ccccc3)n2Cc2ccco2)c(C)c1,23,-17,-20,-4,5,9
CCOC(=O)c1ccc(N2CCN(c3ccccc3F)CC2)c(NC(=O)Nc2cccc(OC)c2)c1,30,28,16,1,10,69*
CC1(C)Cc2cccc(OCC(=O)OCc3nnc(-c4ccc([N+](=O)[O-])cc4)o3)c2O1,50*,-7,-2,-5,-1,3
